Experimental data from different studies.
Compare with care: the assays were run in different laboratories.
RET: Proto-oncogene tyrosine-protein kinase receptor Ret (RET, Homo sapiens, UniProt P07949)
RET M918T: Proto-oncogene tyrosine-protein kinase receptor Ret (RET, Homo sapiens, UniProt P07949, M918T)
RET V804M: Proto-oncogene tyrosine-protein kinase receptor Ret (RET, Homo sapiens, UniProt P07949, V804M)

SMILES | target | read-out | mode | technique | tested at | quantity | value
Cn1cc(-c2cccc(N3CCc4c(sc5c4CC(C)(C)C5)C3=O)c2CO)cc(Nc2ccncn2)c1=O | RET | enzyme activity | inhibitor | – | 1 µM | inhibition | 14%
O=C1NC(=O)N(c2ccccc2)C(=O)C1=CNc1ccc2[nH]c(=O)[nH]c2c1 | RET | enzyme activity | inhibitor | radiometric | 0.1 µM | remaining activity | 107%
Cn1cncc1[C@](O)(COc1ccc(C#N)cc1-c1ccc(OC(F)(F)F)cc1)c1ccc(C#N)cc1 | RET M918T | cell-free assay | – | competition with immobilised ligand | 1 µM | remaining binding | 95%
CC(C)(C)c1cc(C=C(C#N)C#N)cc(Br)c1O | RET | enzyme activity | inhibitor | – | 0.5 µM | remaining activity | 98.2%
C#Cc1n[nH]c2c(-c3cn([C@@H](C)c4ccccc4)c(=O)[nH]c3=O)cc(F)cc12 | RET | enzyme activity | inhibitor | – | 0.1 µM | inhibition | 3.2%
Cc1nn(C)cc1-c1nc2c(N3CCN(Cc4ccc(Cl)cc4)CC3)c(Cl)cnc2[nH]1 | Proto-oncogene tyrosine-protein kinase receptor Ret (RET, Homo sapiens, UniProt P07949, V804L) | binding | – | competition with immobilised ligand | 1 µM | remaining binding | 2.1%
Nc1ncc(-c2nc(N3CCOCC3)nc(N3CCOCC3)n2)c(C(F)F)n1 | RET V804M | binding | – | competition with immobilised ligand | 10 µM | remaining binding | 73%
O=C(Cn1cc(C=C2C(=O)NC(=O)NC2=O)c2ccccc21)Nc1ccccc1 | RET | enzyme activity | inhibitor | radiometric | 0.1 µM | remaining activity | 131%
C#Cc1n[nH]c2c(-c3cn([C@@H](C)c4ccccn4)c(=O)[nH]c3=O)cc(F)cc12 | RET V804M | enzyme activity | inhibitor | – | 0.1 µM | inhibition | -0.3%
N#CC1(c2ccccn2)CCN(Cc2cc(C(=O)O)c(=O)n3ccccc23)CC1 | RET M918T | cell-free assay | – | competition with immobilised ligand | 1 µM | remaining binding | 100%
